Screening results: PubChem BioAssay, Broad Institute
dFosB act: mouse delta FosB homodimer activation | P13346 | purified delta FosB, TAMRA-CDK5 oligo fluorescence polarization; percent of positive-control signal above neutral wells | activation, % at 25 µM | actives 0.99% (n = 340,000) | AID 493131;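 active = mean activation above about 17%, with every replicate also reaching it, limit read from the data, passing the limit was not always enough; inconclusive = only one of the two conditions met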
Target sequence (P13346 whole entry, looked up): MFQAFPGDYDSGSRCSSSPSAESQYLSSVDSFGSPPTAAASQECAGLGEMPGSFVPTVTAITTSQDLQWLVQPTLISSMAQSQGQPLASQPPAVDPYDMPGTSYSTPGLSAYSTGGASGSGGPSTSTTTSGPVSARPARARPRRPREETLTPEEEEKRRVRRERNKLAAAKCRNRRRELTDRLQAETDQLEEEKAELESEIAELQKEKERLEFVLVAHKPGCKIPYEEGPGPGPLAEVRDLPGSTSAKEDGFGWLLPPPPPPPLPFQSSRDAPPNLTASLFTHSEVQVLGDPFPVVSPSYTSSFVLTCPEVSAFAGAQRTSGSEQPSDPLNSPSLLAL
SR-BI DiI inh: inhibitors of mouse SR-BI mediated HDL lipid uptake | actives 0.96% (n = 320,000) | ldlA[mSR-BI] CHO cells, DiI-HDL uptake fluorescence, 3 h | AID 488896 | inhibition, % at 12.5 µM;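 active = mean replicate inhibition of at least 70% and a set share of replicates each scoring 70 or more; inconclusive = meets just one of the two criteria; inactive = fails both criteria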;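 also: 0% = median of neutral control wells and 100% = median of positive control wells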
PvdQ acylase: P. aeruginosa PvdQ acylase inhibition; purified PvdQ acylase, fluorescence plate reader; inhibition, % at 10 µM; actives 0.063% (n = 340,000); in the data active = inhibition above about 30%, passing the limit was not always enough; inconclusive = no clear call, values can overlap the other calls;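 also: 0% = vehicle neutral wells and 100% = reference inhibitor wells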
RAD54 inh: inhibitors of human RAD54 branch migration | Q92698 | actives 0.14% (n = 360,000) | RAD54 Holliday junction branch migration, FAM/BHQ fluorescence | inhibition, % at 10.4 µM;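 active = mean normalized replicate activity at least 40 and at least half of replicates scoring 40 or more; inconclusive = only one of the two criteria met; inactive = mean below 40 and under half of replicates reaching 40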;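 also: 0% = median of neutral control wells and 100% = median of positive control wells; inhibitors cause a drop in the FAM fluorescence signal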
SR-BI DiI-HDL act: activators of SR-BI mediated HDL lipid uptake; CHO ldlA[mSR-BI] cells, DiI-HDL uptake fluorescence, 3 h; 100 = double the neutral-control signal; activation, % at 12.5 µM; actives 0.096% (n = 320,000);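 active = mean replicate activation of at least 60% and every replicate at or above 60%; inconclusive = mean or all-replicate condition met, but not both; inactive = mean below 60% and not all replicates reaching 60%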;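 also: 0% = median plate neutral-control signal and 100% = twice that signal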
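Material: SR-BI-overexpressing, LDLR-lacking CHO cells; schedule: compound exposure 3 h, 37 °C; reagent: DiI-labelled HDL at 10 µg/mL final; technique: bottom-read fluorescence, 550/595 nm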
S100A4 inh HTS: S100A4-myosin IIA interaction inhibition | P26447 | S100A4/TAMRA-MyoIIA peptide fluorescence polarization | actives 0.14% (n = 360,000) | inhibition, % at 10.7 µM;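 active = mean inhibition of at least 70% across replicates, with every replicate also reaching that level; inconclusive = mean inhibition reaches 70% but some replicates fall short; inactive = mean inhibition below 70%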
Target sequence (P26447 whole entry, looked up): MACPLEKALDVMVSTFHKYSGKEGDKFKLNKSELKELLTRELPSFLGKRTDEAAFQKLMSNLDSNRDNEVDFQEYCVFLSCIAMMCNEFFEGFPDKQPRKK
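assay system = human S100A4 monomer with TAMRA-labelled myosin IIA peptide | also added = labelled myosin peptide probe, 5 nM | incubation = 5 min between mix addition and reading | control set = DMSO and TFP controls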
Numbers without * were called inactive. Only some compounds are listed: those with a hit (about 1.6% of all), similar ones and a draw of the others.

How did C[C@@H]1CCCCO[C@H](CN(C)S(=O)(=O)c2cccs2)[C@@H](C)CN([C@@H](C)CO)C(=O)c2cc(NS(=O)(=O)c3cccs3)ccc2O1 do in these assays?
S100A4 inh HTS: 103*

What do the screens show for `O=C(Cn1c(NCCO)nc2ccccc21)NCCc1ccccc1`?
dFosB act: 3; SR-BI DiI inh: -12; PvdQ acylase: -4; RAD54 inh: -6; SR-BI DiI-HDL act: 12

What do the screens show for `C[C@H](NC(=O)C[C@H]1C[C@@H]2c3cc(NC(=O)CN(C)C)ccc3O[C@@H]2[C@H](CO)O1)c1ccccc1`?
RAD54 inh: -6; S100A4 inh HTS: 108*

Results for Nc1nc(Cl)cc(Sc2ccc(F)cc2)n1 ?
dFosB act: 6; SR-BI DiI inh: -8; PvdQ acylase: -2; SR-BI DiI-HDL act: 8

What do the screens show for `CO[C@H]1CN(C)C(=O)c2ccc(NC(=O)c3nc4ccccc4s3)cc2OC[C@@H](C)NC[C@H]1C`?
RAD54 inh: 13; S100A4 inh HTS: 1

How did O=C(C[C@H]1CC[C@H](NS(=O)(=O)c2cccc(F)c2)[C@@H](CO)O1)NCc1ccc2c(c1)OCO2 do in these assays?
RAD54 inh: 4; S100A4 inh HTS: 105*

Results for Cc1nc2ccccc2c2oc(C(=O)NC3CC3)cc12 ?
dFosB act: -40; SR-BI DiI inh: -14; PvdQ acylase: -5; RAD54 inh: 5; SR-BI DiI-HDL act: 14; S100A4 inh HTS: 8

Results for COc1cccc(CN(C)C[C@@H]2OCc3cnnn3CCCC(=O)N([C@@H](C)CO)C[C@@H]2C)c1 ?
RAD54 inh: -24; S100A4 inh HTS: 5

Results for C[C@@H]1CCCCO[C@H](CN(C)C(=O)Nc2ccc(F)cc2)[C@@H](C)CN([C@H](C)CO)C(=O)c2cc(NC(=O)Nc3ccc4c(c3)OCO4)ccc2O1 ?
RAD54 inh: 12; S100A4 inh HTS: -12

What do the screens show for `COc1ccccc1/C=C/C(=O)NCC(=O)N/N=C/c1ccccc1`?
dFosB act: -9; SR-BI DiI inh: 47; PvdQ acylase: -1; SR-BI DiI-HDL act: -47; S100A4 inh HTS: 1

Results for COc1ccc(C#Cc2ccc([C@H]3[C@H]4CN(S(=O)(=O)c5ccccc5)CCCCN4[C@H]3CO)cc2)cc1 ?
RAD54 inh: -7; S100A4 inh HTS: 123*

How did Cc1cccc2sc(N(CCCN(C)C)C(=O)c3ccc(S(=O)(=O)N4CCc5ccccc5C4)cc3)nc12 do in these assays?
dFosB act: 62*; SR-BI DiI inh: -29; PvdQ acylase: -8; RAD54 inh: 9; SR-BI DiI-HDL act: 29; S100A4 inh HTS: 8

Results for O=C(CCC(=O)NCCCc1ccccc1)NCCCc1ccccc1 ?
dFosB act: 4; SR-BI DiI inh: -62; PvdQ acylase: -7; SR-BI DiI-HDL act: 62*; S100A4 inh HTS: 3

What do the screens show for `C[C@H](CO)N1C[C@H](C)[C@H](CN(C)S(=O)(=O)c2ccc(Cl)cc2)Oc2ccc(NC(=O)Nc3cccc4ccccc34)cc2C1=O`?
RAD54 inh: 4; S100A4 inh HTS: 4

How did CCCNC(=O)Nc1ccc2c(c1)OC[C@@H](C)N(Cc1ccncc1)C[C@@H](C)[C@@H](OC)CN(C)C2=O do in these assays?
RAD54 inh: 9; S100A4 inh HTS: 1

Results for COCC(=O)N(C)C[C@@H]1Oc2cc(C#Cc3cccnc3)ccc2S(=O)(=O)N([C@@H](C)CO)C[C@H]1C ?
RAD54 inh: 0; S100A4 inh HTS: 7

Results for Cc1cccc(NC(=O)CNC(=O)c2ccccc2Cl)n1 ?
dFosB act: 8; SR-BI DiI inh: -25; PvdQ acylase: 1; RAD54 inh: 9; SR-BI DiI-HDL act: 25; S100A4 inh HTS: 99*

Results for CCOc1ccc(NC(=O)c2cc3c(C)nc4ccccc4c3o2)cc1 ?
dFosB act: -9; SR-BI DiI inh: 99*; PvdQ acylase: 2; RAD54 inh: 3; SR-BI DiI-HDL act: -99; S100A4 inh HTS: 0

What do the screens show for `S=C1NC(c2ccccc2)=CC(c2ccccc2)N1` (centres undefined)?
dFosB act: -5; SR-BI DiI inh: 82*; PvdQ acylase: 5; SR-BI DiI-HDL act: -82; S100A4 inh HTS: 5

What do the screens show for `CCC(=O)Nc1ccc2c(c1)OC[C@@H](C)N(C(=O)Cc1ccccn1)C[C@H](C)[C@@H](OC)CN(C)C2=O`?
RAD54 inh: 8; S100A4 inh HTS: 17

Results for CC(C)CC(=O)Nc1ccc(C(=O)Cn2nc(C(=O)O)c3ccccc3c2=O)cc1 ?
dFosB act: 4; SR-BI DiI inh: 16; PvdQ acylase: 3; RAD54 inh: -9; SR-BI DiI-HDL act: -16

Results for Cc1ccc(-n2[nH]c(C)c(/C=N/NC(=O)c3ccc(O)cc3O)c2=O)cc1 ?
dFosB act: -5; SR-BI DiI inh: 137*; PvdQ acylase: 12; RAD54 inh: -2; SR-BI DiI-HDL act: -137

How did COc1cccc2c1C(=O)c1c(O)c3c(c(O)c1C2=O)C[C@@](O)(C(C)=O)C[C@@H]3O[C@H]1C[C@H](N)[C@H](O)[C@H](C)O1 do in these assays?
dFosB act: -288; SR-BI DiI inh: 51; PvdQ acylase: -7; RAD54 inh: -111; SR-BI DiI-HDL act: -51; S100A4 inh HTS: active

How did COc1cc(C(=O)Oc2ccccc2/C=N/NC(=O)c2ccc(Cl)cc2Cl)cc(OC)c1OC do in these assays?
dFosB act: -1; SR-BI DiI inh: 82*; PvdQ acylase: -5; RAD54 inh: 4; SR-BI DiI-HDL act: -82

How did C[C@H](CO)N1C[C@H](C)[C@H](CN(C)C)Oc2ccc(NS(=O)(=O)c3ccccc3)cc2CC1=O do in these assays?
RAD54 inh: 1; S100A4 inh HTS: 95*

Results for Cc1ccc(C(=O)Nc2cc(Cl)ccc2N2CCCCC2)s1 ?
dFosB act: -9; SR-BI DiI inh: 77*; PvdQ acylase: -2; SR-BI DiI-HDL act: -77

How did O=[N+]([O-])c1ccc(-c2cccnc2)cc1 do in these assays?
dFosB act: 1; SR-BI DiI inh: -2; PvdQ acylase: 49*; RAD54 inh: 0; SR-BI DiI-HDL act: 2; S100A4 inh HTS: -4

What do the screens show for `O=C(O)CCC1(CCC(=O)O)CCCC(CCC(=O)O)(CCC(=O)O)C1=O`?
dFosB act: 0; SR-BI DiI inh: -61; PvdQ acylase: -18; RAD54 inh: -1; SR-BI DiI-HDL act: 61*; S100A4 inh HTS: -2

What do the screens show for `Cc1cc(C)nc(NN=CC2=C(N3CCOCC3)/C(=C/c3ccc(Cl)cc3)CC2)n1`?
dFosB act: -3; SR-BI DiI inh: 76*; PvdQ acylase: -13; SR-BI DiI-HDL act: -76; S100A4 inh HTS: -12

How did COc1ccc(-c2ccc3n(c2=O)C[C@@H]2[C@@H](CO)[C@H](C(=O)N(C)C)[C@H]3N2Cc2ccncc2)cc1 do in these assays?
RAD54 inh: -5; S100A4 inh HTS: 0

What do the screens show for `COc1ccc(NC(=O)Nc2cccc3c2O[C@@H](CN(C)S(=O)(=O)c2cccs2)[C@H](C)CN([C@@H](C)CO)C3=O)cc1`?
RAD54 inh: 2; S100A4 inh HTS: 5

Results for Cc1nc2c3cc(F)ccc3n(Cc3ccc(F)cc3)c2s1 ?
dFosB act: 1; SR-BI DiI inh: 80*; PvdQ acylase: 9; SR-BI DiI-HDL act: -80; S100A4 inh HTS: 7
